The results in this text go back to the array DNA melting data of Ke et al. (doi:10.1101/2024.01.08.574731).

Series [1] is described as follows: folding enthalpy; higher = less favourable; fluorescence melt of hairpins on a sequencing array, two-state fit. The following applies: sodium 0.088 M. Put shortly:
(§1)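 Folding enthalpy and melting temperature come from bootstrapped two-state fits to Cy3 fluorescence of library hairpins carrying annealed Cy3 and quencher oligos on a sequenced MiSeq flow cell. Imaging was done in 50 mM Na-HEPES pH 8.0, 25 mM NaCl, stepping by 2.5 °C up to 60 °C, and signals were normalised to pre-quench Cy3 and to control constructs. Results of four replicates were combined by inverse variance, and fitted temperatures were raised by 9.35 °C to match UV melts.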

The nature of series [2]: melting temperature; fluorescence melt of hairpins on a sequencing array, two-state fit, raised by 9.35 °C to match UV melts. The following applies: sodium 0.088 M. In outline: as §1

Turning to GCCCTGGGAAACCAGAGC ((.((((....)))).)), the folding enthalpy in series [1] was -28.7 kcal/mol. In addition, the Tm in series [2] was 45.5 °C.

Take GCCCTGGGAAACTAGGGC (((((.(....).))))): the folding enthalpy in series [1] is -44.5 kcal/mol. In addition, in series [2], the Tm came out at 55.3 °C.

For GCCCTTGCGAAAGCAGGC (((..(((....)))))), the folding enthalpy in series [1] is -14.7 kcal/mol. The Tm in series [2] came out at 43.8 °C.

With GCCCTTGGAAACAAAGGC (((.(((....))).))), the folding enthalpy in series [1] is -28.2 kcal/mol. In addition, the Tm in series [2] is 35.3 °C.

Regarding GCCCTTTCGAAAGAAGGC (((..(((....)))))), the folding enthalpy in series [1] is -33.3 kcal/mol. The Tm in series [2] amounted to 37.6 °C.

As to GCCGAACGAAAGTTTGGC (((.(((....))).))), in series [1], the folding enthalpy was -35.2 kcal/mol. Besides, the Tm in series [2] was 66 °C.

Regarding GCCGACCGAAAGGTGGGC (((.(((....))).))), in series [1], the folding enthalpy was -34.4 kcal/mol. In addition, the Tm in series [2] was 67.4 °C.

As to GCCGACGAAAGTCCGGGC ((((((....)))..))), the folding enthalpy in series [1] was -24.4 kcal/mol. Also, the Tm in series [2] stood at 53 °C.

As for GCCGACGAAAGTCGAGGC ((((((....)))..))), the folding enthalpy in series [1] is -16.5 kcal/mol. The Tm in series [2] stood at 59.5 °C.

As to GCCGACGAAAGTCTCGGC ((((((....)))..))), in series [1], the folding enthalpy was -37.1 kcal/mol. For the same sequence, in series [2], the Tm is 52 °C.

For GCCGACGGAAACACCGGC ((((..(....)..)))), in series [1], the folding enthalpy was -20.4 kcal/mol. Moreover, the Tm in series [2] was found to be 43.9 °C.

On to GCCGAGCCGAAAGGCGGC (((..(((....)))))), for which the folding enthalpy in series [1] is -12.7 kcal/mol. For the same sequence, the Tm in series [2] worked out at 68.7 °C.

As for GCCGAGCGAAAGCATGGC (((..((....))..))), the folding enthalpy in series [1] is -28.1 kcal/mol. Further, the Tm in series [2] turned out to be 64 °C.

In the case of GCCGAGCGAAAGCCAGGC (((..((....))..))), the folding enthalpy in series [1] is -24 kcal/mol. Further, in series [2], the Tm amounted to 62.7 °C.

On to GCCGAGCGAAAGCTCCGC ((.((((....)))).)), for which the folding enthalpy in series [1] is -18 kcal/mol. Besides, the Tm in series [2] came out at 55.7 °C.

As for GCCGAGCGAAAGCTGTGC ((..(((....)))..)), the folding enthalpy in series [1] was -15.2 kcal/mol. Moreover, the Tm in series [2] came to 41.2 °C.

For GCCGATGGAAACATCAGC ((.((((....)))).)), the folding enthalpy in series [1] is -24.5 kcal/mol. Moreover, in series [2], the Tm is 41.5 °C.

For GCCGATGGAAACGTCGGC (((((.(....).))))), in series [1], the folding enthalpy was -44.9 kcal/mol. Besides, the Tm in series [2] stood at 62.7 °C.

As to GCCGCAGGAAACTGCGAC (.(((((....))))).), the folding enthalpy in series [1] is -13.1 kcal/mol. Moreover, the Tm in series [2] was determined as 48.8 °C.

As for GCCGCCCCGAAAGGGGGC (((..(((....)))))), the folding enthalpy in series [1] is -6.87 kcal/mol. In addition, the Tm in series [2] worked out at 67.5 °C.

In the case of GCCGCCGAAAGGCGCGGC ((((((....)))..))), the folding enthalpy in series [1] is -11.2 kcal/mol. The Tm in series [2] worked out at 69.3 °C.

In the case of GCCGCCGAAAGGCTGGGC ((((((....)))..))), the folding enthalpy in series [1] is -20.4 kcal/mol. Moreover, the Tm in series [2] turned out to be 64.8 °C.

Regarding GCCGCGCGAAAGCGATGC ((..(((....)))..)), the folding enthalpy in series [1] is -15.2 kcal/mol. The Tm in series [2] was 45.3 °C.

On to GCCGCGCGAAAGCGCCGC ((.((((....)))).)), for which the folding enthalpy in series [1] is -16.6 kcal/mol. In addition, in series [2], the Tm was 59.7 °C.

As for GCCGCGCGAAAGCTCTGC ((.(.((....)).).)), the folding enthalpy in series [1] is -10.9 kcal/mol. Further, in series [2], the Tm came to 30.7 °C.

In the case of GCCGGAGGAAACCCCAGC ((.((.(....).)).)), the folding enthalpy in series [1] is -6.86 kcal/mol. In series [2], the Tm came to 16.8 °C.

For the sequence GCCGGAGGAAACCCCGAC (.(((.(....).))).), the folding enthalpy in series [1] was -6.74 kcal/mol. Further, in series [2], the Tm was 30.2 °C.

Turning to GCCGGCGAAAGCCTGGC ((((((....))).))), the folding enthalpy in series [1] was -24.8 kcal/mol. In addition, the Tm in series [2] was found to be 68.8 °C.

Regarding GCCGGCGGAAACACCGGC (((((.(....).))))), the folding enthalpy in series [1] was -44.1 kcal/mol. Moreover, in series [2], the Tm was determined as 66.8 °C.

As to GCCGGGCGAAAGCCACGC ((..(((....)))..)), the folding enthalpy in series [1] is -12.7 kcal/mol. Also, in series [2], the Tm turned out to be 50 °C.

GCCGGGCGAAAGCCATGC ((..(((....)))..)): the folding enthalpy in series [1] is -14.4 kcal/mol. In addition, the Tm in series [2] was 42.4 °C.

Regarding GCCGGGGCGAAAGCCGGC (((..(((....)))))), the folding enthalpy in series [1] is -20 kcal/mol. Moreover, the Tm in series [2] came to 69 °C.

In the case of GCCGGTCGAAAGACGGC (((.(((....)))))), the folding enthalpy in series [1] is -30.1 kcal/mol. Moreover, in series [2], the Tm was found to be 67.6 °C.

Regarding GCCGGTCGAAAGACTGGC (((.(((....))).))), the folding enthalpy in series [1] is -32 kcal/mol. Also, the Tm in series [2] worked out at 68.3 °C.

For GCCGGTGGAAACATCGGC ((((.((....)).)))), the folding enthalpy in series [1] is -45.8 kcal/mol. Besides, the Tm in series [2] was determined as 58.9 °C.

Take GCCGGTGGAAACGCTGGC (((.(.(....).).))): the folding enthalpy in series [1] is -40.9 kcal/mol. Moreover, the Tm in series [2] stood at 50.8 °C.
